Measurements gathered from unrelated publications.
Compare with care: the assays were run in different laboratories.
Target: Serine/threonine-protein kinase/endoribonuclease IRE1 (ERN1, Homo sapiens, UniProt O75460)

Structure (SMILES)	test	setting	remaining binding [%]
C=CC(=O)N1CCC(C(=O)NCC(=O)N2CCN(c3nc(-c4cnc(N)nc4C(F)F)nc(N4CCOCC4)n3)CC2)CC1	binding, competition with immobilised ligand	1 µM	100
CNC(=O)Nc1ccc2c(c1)CC[C@@]21OC(=O)N(CC(=O)N(Cc2ccc(F)cc2)[C@@H](C)C(F)(F)F)C1=O	cell-free assay, competition with immobilised ligand	1 µM	56
N[C@H]1CCN(c2nccc(-c3cnn4ncccc34)n2)C1	binding	1 µM	98
CCC(=O)N[C@H]1CC[C@@H](C(=O)N(C)c2ccc(-c3nc4ccccc4o3)cc2)C1	cell-free assay, competition with immobilised ligand	1 µM	91
COc1ccnn2ncc(-c3ccnc(N(C)C)n3)c12	binding	1 µM	100
O=C(NCCCN1CCOCC1)c1ccc(Nc2ncc(Cl)c(-c3ccc(Cl)s3)n2)cc1	binding, competition with immobilised ligand	1 µM	27
c1cnn2ncc(-c3ccnc(N4CCC45COC5)n3)c2c1	binding	1 µM	69
O=C(NCc1ncc(C(F)(F)F)cc1Cl)c1ccc2c(c1)C1(CCS(=O)(=O)CC1)[C@@H](C1CC1)N2S(=O)(=O)c1ccc(F)cc1	cell-free assay, competition with immobilised ligand	1 µM	65
O=C(c1ccc(Nc2ncc(Cl)c(-c3cc4ccccc4s3)n2)cc1)N1CCC(N2CCCC2)CC1	binding, competition with immobilised ligand	1 µM	37
CCCCN(CCCC)C(=O)CN1C[C@@H](c2cc(OC)c3c(c2)OCO3)[C@H](C(=O)O)[C@H]1CC(C)(C)CCC	cell-free assay, competition with immobilised ligand	1 µM	100
C[C@@H](c1ccc(-n2cnc3c(N)ncnc32)cc1)N1CCc2nn(C)c(Cc3ccccc3)c2C1=O	binding, competition with immobilised ligand	0.1 µM	72
C[C@@H]1CCN(c2nccc(-c3cnn4ncccc34)n2)C1	binding	1 µM	100
CCN1CCN(Cc2ccc(C(=O)Nc3ccc(C)c(Oc4ccc5c(c4)CC(=O)N5)c3)cc2C(F)(F)F)CC1	binding, competition with immobilised ligand	1 µM	100
Cc1cnn2ncc(-c3ccnc(N(C)C)n3)c2c1	binding	1 µM	100
CCCOc1ccc([C@H]2[C@H](C(=O)O)[C@@H](c3ccc4c(c3)OCO4)CN2CC(=O)Nc2c(CC)cccc2CC)cc1	cell-free assay, competition with immobilised ligand	1 µM	86
CN(CCCC(F)(F)F)c1nccc(-c2cnn3ncccc23)n1	binding	1 µM	97
O=C(c1ccc(Nc2ncc(Cl)c(-c3ccc(Cl)s3)n2)cc1)N1CCC(N2CCCC2)CC1	binding, competition with immobilised ligand	1 µM	35
O=C(Nc1c[nH]nc1C(=O)NC1CCNCC1)c1cc(F)cc(F)c1	binding, competition with immobilised ligand	1 µM	86
FC(F)(F)Oc1cccc(-c2cnc3ccc(-c4ccncc4)nn23)c1	cell-free assay, competition with immobilised ligand	5 µM	79
Cc1cc(NC(=O)c2cccc(S(F)(F)(F)(F)F)c2)cc(-n2ccn3nc(-c4cccnc4)cc23)c1	cell-free assay, competition with immobilised ligand	1 µM	99.2
COc1cnc(Nc2cccc(S(N)(=O)=O)c2)nc1N1CCN(c2ccccc2)CC1	binding, competition with immobilised ligand	1 µM	73
